# Results taken from ChEMBL document CHEMBL1141554, “Discovery of new MurF inhibitors via pharmacophore modeling and QSAR analysis followed by in-silico screening” (Bioorg Med Chem, 2008).
# The source made the active and inactive calls. The calls are words filed in the database; no cut-off is given here.
# How the values were obtained:
# Staphylococcus aureus = assay: Antibacterial activity against Staphylococcus aureus; type: functional, organism-based
# Pseudomonas aeruginosa = assay: Antibacterial activity against Pseudomonas aeruginosa; type: functional, organism-based
# Escherichia coli = assay: Antibacterial activity against Escherichia coli; type: functional, organism-based
# [1] = target: T1, UDP-N-acetylmuramoyl-tripeptide--D-alanyl-D-alanine ligase (Pseudomonas aeruginosa) (UniProt Q9EY48); assay: Inhibition of Pseudomonas aeruginosa MurF ATPase activity assessed as residual enzyme activity at 5 mM by spectrophotometric assay relative to control
# T1 sequence (whole entry): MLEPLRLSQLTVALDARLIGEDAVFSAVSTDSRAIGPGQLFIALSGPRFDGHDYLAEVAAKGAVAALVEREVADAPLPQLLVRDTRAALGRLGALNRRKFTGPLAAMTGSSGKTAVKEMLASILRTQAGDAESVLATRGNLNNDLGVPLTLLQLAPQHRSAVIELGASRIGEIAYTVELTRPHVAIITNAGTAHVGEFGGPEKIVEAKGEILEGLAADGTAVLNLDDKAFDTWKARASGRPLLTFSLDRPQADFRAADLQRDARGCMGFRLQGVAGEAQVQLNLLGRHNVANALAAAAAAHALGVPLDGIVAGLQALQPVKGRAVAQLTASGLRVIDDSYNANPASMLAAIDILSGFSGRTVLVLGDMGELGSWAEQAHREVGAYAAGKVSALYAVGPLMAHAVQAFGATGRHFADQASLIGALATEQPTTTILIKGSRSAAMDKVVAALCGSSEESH
# [2] = target: T2, UDP-N-acetylmuramoyl-tripeptide--D-alanyl-D-alanine ligase (Pseudomonas aeruginosa, UniProt Q9EY48); assay: Inhibition of Pseudomonas aeruginosa MurF ATPase activity by spectrophotometric assay
# T2 sequence (Q9EY48 whole entry): T1 sequence (whole entry)
# Outline: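 Purified recombinant P. aeruginosa MurF was used at a high enzyme concentration. It was pre-incubated with a range of compound concentrations in pH 8.6 buffer (40 mM KCl, 500 mM NaCl, 1 mg/ml BSA, 10 mM MgCl2) before UDP-MurNAc-Ala-Glu-meso-A2pm and the other substrates were added. IC50 was derived from percent residual ATPase activity versus compound-free enzyme.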
# [3] = target: T3, UDP-N-acetylmuramoylalanine-D-glutamyl-lysine-D-alanyl-D-alanine ligase (Streptococcus pneumoniae R6, UniProt Q8DNV6); assay: Inhibition of Streptococcus pneumoniae MurF
# T3 sequence (Q8DNV6 whole entry): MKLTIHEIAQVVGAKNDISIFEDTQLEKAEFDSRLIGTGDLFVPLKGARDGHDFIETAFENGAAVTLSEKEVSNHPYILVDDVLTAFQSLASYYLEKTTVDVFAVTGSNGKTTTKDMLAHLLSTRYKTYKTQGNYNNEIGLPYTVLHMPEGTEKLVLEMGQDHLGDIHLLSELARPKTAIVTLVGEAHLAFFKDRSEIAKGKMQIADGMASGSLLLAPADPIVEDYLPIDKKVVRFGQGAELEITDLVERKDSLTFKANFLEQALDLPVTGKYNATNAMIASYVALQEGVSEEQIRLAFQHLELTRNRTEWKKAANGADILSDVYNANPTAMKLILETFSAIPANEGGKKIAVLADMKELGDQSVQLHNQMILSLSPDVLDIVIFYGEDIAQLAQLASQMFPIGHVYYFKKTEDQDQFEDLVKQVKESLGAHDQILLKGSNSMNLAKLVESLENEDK
# [4] = system: MurF (Streptococcus pneumoniae); assay: Inhibition of Streptococcus pneumoniae MurF
Structure (SMILES),Activity [1],IC50 [2],IC50 [3],further results
N#Cc1c(NC(=O)c2cc(S(=O)(=O)N3CCCCC3)ccc2Cl)sc2c1CCC2,–,–,2.5 µM,–
CCOC(=O)C1CCc2sc(NC(=O)c3cc(S(=O)(=O)N(CC)CC)ccc3Cl)c(C#N)c2C1 (stereo not given),–,–,6 µM,–
C[C@@H]1O[C@@H]1P(=O)(O)O [FOSFOMYCIN],–,–,–,IC50 [4]: 15 µM
N#Cc1c(NC(=O)c2cc(S(=O)(=O)N3CCOCC3)c(Cl)cc2Cl)sc2c1CC(c1ccc(O)cc1)CC2 (stereo not given),–,–,0.022 µM,–
C[C@]12CCC(=O)C=C1CC[C@@H]1[C@@H]2[C@@H](O)C[C@@]2(C)[C@H]1CC[C@]2(O)C(=O)COC(=O)CCC1CCCC1 [HYDROCORTISONE CYPIONATE],86%,> 5000 µM,–,–
N#Cc1cc(CCc2ccncc2)sc1NC(=O)c1cc(S(=O)(=O)N2CCOCC2)ccc1Cl,–,–,6 µM,–
CCN(CC)S(=O)(=O)c1cc(C(=O)Nc2sc3c(c2C#N)CC(c2ccc(O)cc2)CC3)c(Cl)cc1Cl (stereo not given),–,–,0.067 µM,–
N#Cc1c(NC(=O)c2cc(S(=O)(=O)N3CCOCC3)c(F)cc2Cl)sc2c1CCC2,–,–,> 6.4 µM,–
CCN(CC)S(=O)(=O)c1ccc(Cl)c(C(=O)Nc2sc3c(c2C#N)CC(c2ccc(O)cc2)CC3)c1 (stereo not given),–,–,0.054 µM,–
N#Cc1c(NC(=O)c2cc(S(=O)(=O)N3CCOCC3)c(Cl)cc2Cl)sc2c1CC(c1ccccc1)CC2 (stereo not given),–,–,0.07 µM,–

# Continued, in another order:
Activity [1],IC50 [2],Structure (SMILES),IC50 [3],further results
0%,300 µM,O=C1C=CC(=O)C(SCCCSC2=CC(=O)C(SCCCSC3=CC(=O)C=CC3=O)=CC2=O)=C1,–,Activity (Staphylococcus aureus): inactive; Activity (Pseudomonas aeruginosa): inactive; Activity (Escherichia coli): inactive
71%,> 5000 µM,O=S(=O)(SC(=S)NCCNC(=S)SS(=O)(=O)c1ccc(Cl)cc1)c1ccc(Cl)cc1,–,–
84%,> 5000 µM,Cn1nnnc1SCC1=C(C(=O)O)N2C(=O)[C@@H](NC(=O)[C@H](OC=O)c3ccccc3)[C@H]2SC1 [CEFAMANDOLE NAFATE],–,–
0%,325 µM,COc1ccc(CCN2C(=O)c3cccc4c(Sc5ccccc5[N+](=O)[O-])ccc(c34)C2=O)cc1OC,–,Activity (Staphylococcus aureus): inactive; Activity (Pseudomonas aeruginosa): inactive; Activity (Escherichia coli): inactive
100%,> 5000 µM,O=S(=O)(O)c1ccc(/N=N/c2ccc(O)c(/N=N/c3ccc(S(=O)(=O)O)c4ccccc34)c2O)c2ccccc12,–,–
48%,4800 µM,CSc1ncnc2c1ncn2CC(=O)[C@@]1(O)CC[C@H]2[C@@H]3CCC4=CC(=O)CC[C@]4(C)[C@H]3[C@@H](O)C[C@@]21C,–,–
42%,4300 µM,C[C@]12CCC(=O)C=C1CC[C@@H]1[C@@H]2[C@@H](O)C[C@@]2(C)[C@H]1CC[C@]2(O)C(=O)COC(=O)C1C2C=CC(C2)C1C(=O)O (stereo not given in full),–,–
51%,> 5100 µM,CCOC(=O)Cn1/c(=N/N=C/c2ccc([N+](=O)[O-])o2)sc2cc(OC)ccc21,–,–
0%,125 µM,COc1ccc(NC(=O)C(=O)Cc2nc3ccc([N+](=O)[O-])cc3nc2O)c(OC)c1,–,Activity (Staphylococcus aureus): inactive; Activity (Pseudomonas aeruginosa): inactive; Activity (Escherichia coli): inactive
67%,> 5000 µM,C[C@]12CCC(=O)C=C1CC[C@@H]1[C@@H]2[C@@H](O)C[C@@]2(C)[C@H]1CC[C@]2(O)C(=O)COC(=O)c1cc([N+](=O)[O-])ccc1Cl,–,–
